This is an account of results in ChEMBL document CHEMBL4665863 (Bioorg Med Chem, 2020).

Test [1] relates to Staphylococcus aureus. As to the kind of experiment: Antibacterial activity against Staphylococcus aureus ATCC25923 incubated for 24 hrs by CLSI-based broth microdilution method. The test is classed as functional.
Another test deals with Bacillus pumilus. The experiment in a line: Antibacterial activity against Bacillus pumilus CMCC63202 incubated for 24 hrs by CLSI-based broth microdilution method. In kind it is functional.
For test [2], the system named is Staphylococcus aureus. The experiment in a line: Inhibition of FtsZ in Staphylococcus aureus clinical isolate assessed as inhibition of bacterial cell elongation by measuring bacterial cell diameter at 0.25 ug/ml incubated for 18 hrs by phase contrast microscopic analysis (reference value: 0.79 +/- 0.05 um). The conditions noted are these: dose 0.25 µg/ml.
For test [3], the system named is Staphylococcus aureus. The experiment in a line: Potency index, ratio of PC190723 MIC to test compound MIC for antibacterial activity against methicillin-resistant Staphylococcus aureus ATCC43300 incubated for 24 hrs by CLSI-based broth microdilution method. The test is classed as functional.
Test [4] deals with Staphylococcus aureus. As to the kind of experiment: Bactericidal activity against Staphylococcus aureus clinical isolate assessed as reduction in number of colony forming units at 2XMIC incubated for 12 hrs by Time-kill assay. The test is classed as functional.
Test [5] has as its system Staphylococcus aureus. The experiment in a line: In-vivo antibacterial activity against Staphylococcus aureus infected in KM mouse model assessed as reduction in bacterial load in blood at 10 mg/kg, iv administered thrice daily and measured after 48 hrs. The test is classed as functional, organism-based. The procedure, abridged: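 Groups of four KM mice (average 20 g) were infected i.v. with 8.5 × 10⁸ CFU of a clinical S. aureus isolate resistant to CIP and ERY, in 0.15 mL saline. Treatment was 10 mg/kg i.v. three times daily. Vehicle was 2% DMAC, 30% PEG400/PG (1:1) and 5% HPβCD in water; vehicle and LIN arms were included. At 48 h, retro-orbital blood (0.1 mL) was plated on TSA for CFU counts.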

The next test has as its system Pseudomonas aeruginosa. The experiment in a line: Antibacterial activity against Pseudomonas aeruginosa ATCC27853 incubated for 24 hrs by CLSI-based broth microdilution method. The test is classed as functional.
For test [6], the system named is Staphylococcus aureus. As to the kind of experiment: Bactericidal activity against Staphylococcus aureus clinical isolate assessed as reduction in number of colony forming units at 4XMIC incubated for 9 hrs by Time-kill assay. In kind it is functional.
Test [7] relates to Staphylococcus aureus. As to the kind of experiment: Bacteriostatic activity against methicillin-resistant Staphylococcus aureus ATCC43300 assessed as ratio of MBC to MIC. In kind it is functional.
In test [8] the test system is Bacillus subtilis. As to the kind of experiment: Inhibition of ftsZ in Bacillus subtilis assessed as increase in enzyme polymerization kinetics measured for 30 mins by microtiter plate-based light scattering assay. The procedure, abridged:
(§1)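 Purified recombinant B. subtilis FtsZ was used. Polymerization was followed as light scattering in microtiter plates, read as time-dependent absorbance at 340 nm at several compound concentrations. Vehicle, CIP and LIN served as controls.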

The subject of test [9] is Staphylococcus aureus. The experiment in a line: Potency index, ratio of linezolid MIC to test compound MIC for antibacterial activity against methicillin-resistant Staphylococcus aureus ATCC43300 incubated for 24 hrs by CLSI-based broth microdilution method. The test is classed as functional.
Test [10] has as its system Staphylococcus aureus. The experiment in a line: Bactericidal activity against Staphylococcus aureus ATCC25923 assessed as reduction in number of colony forming units incubated for 24 hrs followed by re-plating and reincubation on tryptic soy agar plate for 24 hrs. The test is classed as functional.
Test [11] relates to Staphylococcus aureus. The experiment in a line: Bactericidal activity against methicillin-resistant Staphylococcus aureus ATCC43300 assessed as reduction in number of colony forming units incubated for 24 hrs followed by re-plating and reincubation on tryptic soy agar plate for 24 hrs. In kind it is functional.
The test system of test [12] is Staphylococcus aureus. The experiment in a line: Bactericidal activity against penicillin-resistant Staphylococcus aureus assessed as reduction in number of colony forming units incubated for 24 hrs followed by re-plating and reincubation on tryptic soy agar plate for 24 hrs. The test is classed as functional.
For test [13], the system named is Staphylococcus aureus. As to the kind of experiment: Bacteriostatic activity against Staphylococcus aureus ATCC25923 assessed as ratio of MBC to MIC. In kind it is functional.
For test [14], the system named is Staphylococcus aureus. As to the kind of experiment: Bactericidal activity against Staphylococcus aureus clinical isolate assessed as reduction in number of colony forming units at 1XMIC incubated for 24 hrs by Time-kill assay. In kind it is functional.
In test [15] the test system is Staphylococcus aureus. The experiment in a line: Bactericidal activity against Staphylococcus aureus clinical isolate assessed as reduction in number of colony forming units at 0.5 times MIC incubated for 24 hrs by Time-kill assay. In kind it is functional, organism-based.
Test [16] deals with Bacillus subtilis. The experiment in a line: Inhibition of FtsZ in Bacillus subtilis ATCC9372 assessed as inhibition of bacterial cell elongation by measuring bacterial cell length at 0.25 ug/ml incubated for 18 hrs by phase contrast microscopic analysis (reference value: 2.28 +/- 0.29 um). The conditions noted are these: dose 0.25 µg/ml. The procedure, abridged: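 Compound at 0.25 μg/mL, compared with untreated cells, imaged by microscopy. For B. subtilis ATCC9372, cell length was measured (n = 15). For S. aureus ATCC CI, cell diameter was measured (n = 15). Mean and SD were reported.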

Test [17] concerns Staphylococcus aureus. As to the kind of experiment: Antibacterial activity against Staphylococcus aureus clinical isolate incubated for 24 hrs by CLSI-based broth microdilution method. The test is classed as functional.
For a further test, the system named is HeLa. As to the kind of experiment: Cytotoxicity against human Hela cells assessed as reduction in cell viability incubated for 48 hrs by MTT assay. In kind it is cell-based. The procedure, abridged:
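HeLa (human cervical cancer) cells were exposed continuously for 48 h, and viability was read by MTT.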

Test [18] relates to Staphylococcus aureus. As to the kind of experiment: Antibacterial activity against penicillin-resistant Staphylococcus aureus incubated for 24 hrs by CLSI-based broth microdilution method. The test is classed as functional.
The test system of test [19] is Staphylococcus aureus. The experiment in a line: Bacteriostatic activity against penicillin-resistant Staphylococcus aureus assessed as ratio of MBC to MIC. In kind it is functional.
Test [20] concerns Staphylococcus aureus. As to the kind of experiment: Bacteriostatic activity against Staphylococcus aureus clinical isolate assessed as ratio of MBC to MIC. In kind it is functional.
Test [21] deals with Staphylococcus aureus. The experiment in a line: Potency index, ratio of PC190723 MIC to test compound MIC for antibacterial activity against penicillin-resistant Staphylococcus aureus incubated for 24 hrs by CLSI-based broth microdilution method. The test is classed as functional.
Test [22] relates to Bacillus subtilis. The experiment in a line: Inhibition of ftsZ in Bacillus subtilis assessed as increase in enzyme polymerization kinetics at 5 ug/ml measured for 30 mins by microtiter plate-based light scattering assay. The note with it: dose 5.0 µg/ml. The procedure, abridged: as §1
In test [23] the test system is Staphylococcus aureus. As to the kind of experiment: Bactericidal activity against Staphylococcus aureus clinical isolate assessed as reduction in number of colony forming units incubated for 24 hrs followed by re-plating and reincubation on tryptic soy agar plate for 24 hrs. In kind it is functional.
A further test concerns Escherichia coli. The experiment in a line: Antibacterial activity against Escherichia coli ATCC25922 incubated for 24 hrs by CLSI-based broth microdilution method. In kind it is functional. The conditions noted are these: ATCC 25922.
In test [24] the test system is Staphylococcus aureus. The experiment in a line: Potency index, ratio of ciprofloxacin MIC to test compound MIC for antibacterial activity against methicillin-resistant Staphylococcus aureus ATCC43300 incubated for 24 hrs by CLSI-based broth microdilution method. The test is classed as functional.
Test [25] concerns Staphylococcus aureus. The experiment in a line: Potency index, ratio of linezolid MIC to test compound MIC for antibacterial activity against penicillin-resistant Staphylococcus aureus incubated for 24 hrs by CLSI-based broth microdilution method. The test is classed as functional.
For test [26], the system named is Staphylococcus aureus. The experiment in a line: Antibacterial activity against methicillin-resistant Staphylococcus aureus ATCC43300 incubated for 24 hrs by CLSI-based broth microdilution method. In kind it is functional.
Test [27] has as its system Bacillus subtilis. As to the kind of experiment: Antibacterial activity against Bacillus subtilis ATCC9372 incubated for 24 hrs by CLSI-based broth microdilution method. The test is classed as functional.

Converted amounts (≈) assume the structure as drawn. The source made the active and inactive calls. No cut-off for these calls is given here. Bounds are passed on as bounds.

For the compound `CCCCc1ccc(C2=NOC(COc3ccc(F)c(C(N)=O)c3F)C2)cc1` (configuration not stated), the MIC against Staphylococcus aureus [1] is 0.5 µg/mL (≈ 1.29 µM); against Bacillus pumilus, not above 0.125 µg/mL; in the test with Pseudomonas aeruginosa, more than 64 µg/mL; against Staphylococcus aureus [17] it was 0.5 µg/mL (≈ 1.29 µM); against Staphylococcus aureus [18], 0.5 µg/mL (≈ 1.29 µM); in the test on Escherichia coli it was more than 64 µg/mL. Besides, the MIC against Staphylococcus aureus [26] is 0.25 µg/mL (≈ 0.644 µM); with Bacillus subtilis [27], 0.5 µg/mL (≈ 1.29 µM). In addition, the cell diameter in the test on Staphylococcus aureus [2] was determined as 2.41 µm. For the same compound, the Ratio with Staphylococcus aureus [3] turned out to be 4; in the test on Staphylococcus aureus [7] it was 2; in the test with Staphylococcus aureus [9], 8; with Staphylococcus aureus [13] it was 1; with Staphylococcus aureus [19], 2; in the test with Staphylococcus aureus [20] it was 1. The Ratio in the test on Staphylococcus aureus [21] is reported as 2; with Staphylococcus aureus [24], 64; in the test with Staphylococcus aureus [25], 2. Moreover, the Activity in the test with Staphylococcus aureus [4], with Staphylococcus aureus [6] and in the test with Staphylococcus aureus [14] was <1 10^3CFU/ml each time. Further, the outcome in the test with Staphylococcus aureus [5] and in the test on Staphylococcus aureus [15] was Active. For the same compound, in the test on Bacillus subtilis [8], the inhibition result is “Dose-dependent effect”. In addition, the MBC in the test on Staphylococcus aureus [10] turned out to be 0.5 µg/mL (≈ 1.29 µM); in the test on Staphylococcus aureus [11], 0.5 µg/mL (≈ 1.29 µM); in the test with Staphylococcus aureus [12], 1 µg/mL (≈ 2.57 µM); with Staphylococcus aureus [23] it was 0.5 µg/mL (≈ 1.29 µM). Further, the cell length in the test on Bacillus subtilis [16] came out at 29.3 µm. Moreover, the IC50 in the test on HeLa was more than 64 µg/mL. Besides, the “FtsZ polymerization increase (active/inactive call)” value in the test on Bacillus subtilis [22] is “Active”.

On to `CC[C@H]1OC(=O)[C@H](C)[C@@H](O[C@H]2C[C@@](C)(OC)[C@@H](O)[C@H](C)O2)[C@H](C)[C@@H](O[C@@H]2O[C@H](C)C[C@H](N(C)C)[C@H]2O)[C@](C)(OC)C[C@@H](C)C(=O)[C@H](C)[C@@H](O)[C@]1(C)O` [CLARITHROMYCIN], for which the minimum inhibitory concentration (MIC) was 0.125 µg/mL (≈ 0.167 µM) in the test on Staphylococcus aureus [1], more than 64 µg/mL with Staphylococcus aureus [17] and more than 64 µg/mL in the test on Staphylococcus aureus [26]. Further, the Ratio result in the test with Staphylococcus aureus [7], in the test on Staphylococcus aureus [19] and with Staphylococcus aureus [20] was “inactive” in each case. In addition, the MBC in the test with Staphylococcus aureus [10] came out at 4 µg/mL (≈ 5.35 µM). The MBC result in the test on Staphylococcus aureus [11], in the test with Staphylococcus aureus [12] and with Staphylococcus aureus [23] was “inactive” throughout. Also, in the test on Staphylococcus aureus [13], the Ratio is 32.
